This note sets out measurements from paper PMC4800337 (Kidney international, 2016).

In data set [1] the target is human CD36 (CD36-overexpressing HeLa cells) (Homo sapiens, UniProt P16671). Nature of the data set: Competition with Alexa-Fluor-488 oxLDL uptake in CD36-overexpressing HeLa cells. It is filed as cell-based.
Data set [2] is described as follows: Liver toxicity by serum transaminases in 5/6Nx+AngII mice. It is filed as in vivo, mouse. As to conditions: mice 5/6Nx+AngII treated with 5A 5 mg/kg/day, 4 weeks. In a few lines: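 C57BL/6 mice underwent 5/6 nephrectomy: left kidney resection at week −1, then right nephrectomy at week 0. Animals were kept if the resected-to-removed kidney weight ratio was 0.5–0.65. Buprenorphine was given at 0.1 mg/kg after surgery and 0.05 mg/kg at 18 h. Val5-AngII (0.75 µg/kg/min, in sterile water) and 5A (5 mg/kg/day) were infused by separate subcutaneous osmotic mini-pumps placed at right nephrectomy.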

Where no end group is shown, it is not given here.

human CD36 (CD36-overexpressing HeLa cells), sequence (P16671 whole entry, the tested form may be a part): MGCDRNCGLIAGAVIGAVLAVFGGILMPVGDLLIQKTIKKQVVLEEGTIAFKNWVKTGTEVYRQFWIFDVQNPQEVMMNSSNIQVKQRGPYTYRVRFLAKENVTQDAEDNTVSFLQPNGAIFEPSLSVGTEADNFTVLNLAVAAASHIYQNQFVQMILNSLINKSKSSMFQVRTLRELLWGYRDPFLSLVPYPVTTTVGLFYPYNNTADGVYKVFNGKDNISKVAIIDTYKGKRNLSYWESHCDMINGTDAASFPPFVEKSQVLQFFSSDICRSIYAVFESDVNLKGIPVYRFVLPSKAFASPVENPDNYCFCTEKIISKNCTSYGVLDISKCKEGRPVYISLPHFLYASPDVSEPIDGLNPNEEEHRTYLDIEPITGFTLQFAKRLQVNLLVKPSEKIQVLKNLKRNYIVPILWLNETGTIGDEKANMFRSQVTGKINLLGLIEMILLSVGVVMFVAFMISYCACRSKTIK

For the sequence “DWLKAFYDKVAEKLKEAFPDWAKAAYDKAAEKAKEAA [5A]”, in data set [1], the IC50 turned out to be 7.5 µM and the Ki was 1.45 µM. For the same sequence, the “Liver toxicity, serum transaminases” value in data set [2] was “did not have liver toxicity”.
